Source: ChEMBL document CHEMBL2021837, “A novel series of l-2-benzyloxycarbonylamino-8-(2-pyridyl)-disulfidyloctanoic acid derivatives as histone deacetylase inhibitors: design, synthesis and molecular modeling study” (Eur J Med Chem, 2012)

Tests used:
[1] = biological target: Histone deacetylase 1 (Homo sapiens, UniProt Q13547); experiment: Inhibition of human HDAC1 in presence of dithiothreitol by HDAC fluorescent assay
[2] = system: MCF7; experiment: Antiproliferative activity against human MCF7 cells after 48 hrs by MTT assay; type: functional, cell-based; conditions: MCF7, 48 h
Method in brief: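 MCF-7 cells were grown in DMEM with 10% fetal bovine serum at 37 °C under 5% CO₂, then plated and incubated overnight. Compounds were added as 10-fold serial dilutions. MTT (0.5 mg/mL in serum-free medium) was added for 4 h, formazan was dissolved in DMSO, and absorbance was read at 570 nm. IC₅₀ was determined in triplicate, with at least three repeat experiments.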

[3] = biological target: Histone deacetylase 2 (Homo sapiens, UniProt Q92769); experiment: Inhibition of HDAC2 in human HeLa cell nuclear extracts in presence of dithiothreitol by HDAC fluorescent assay
Histone deacetylase 2, sequence (Q92769 whole entry): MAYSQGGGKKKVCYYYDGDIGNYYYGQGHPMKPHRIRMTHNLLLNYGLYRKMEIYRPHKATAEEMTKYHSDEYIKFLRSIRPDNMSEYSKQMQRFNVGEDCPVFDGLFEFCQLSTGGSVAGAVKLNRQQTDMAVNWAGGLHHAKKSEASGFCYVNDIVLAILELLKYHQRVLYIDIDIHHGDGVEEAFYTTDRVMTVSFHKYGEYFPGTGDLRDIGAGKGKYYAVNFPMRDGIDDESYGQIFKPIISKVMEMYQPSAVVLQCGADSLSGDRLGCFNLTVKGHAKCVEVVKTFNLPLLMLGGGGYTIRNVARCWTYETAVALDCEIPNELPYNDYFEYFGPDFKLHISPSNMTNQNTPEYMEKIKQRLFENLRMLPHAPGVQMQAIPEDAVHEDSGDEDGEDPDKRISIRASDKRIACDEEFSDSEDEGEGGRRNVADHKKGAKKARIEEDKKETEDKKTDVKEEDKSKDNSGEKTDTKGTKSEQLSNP

Histone deacetylase 1, sequence (Q13547 whole entry): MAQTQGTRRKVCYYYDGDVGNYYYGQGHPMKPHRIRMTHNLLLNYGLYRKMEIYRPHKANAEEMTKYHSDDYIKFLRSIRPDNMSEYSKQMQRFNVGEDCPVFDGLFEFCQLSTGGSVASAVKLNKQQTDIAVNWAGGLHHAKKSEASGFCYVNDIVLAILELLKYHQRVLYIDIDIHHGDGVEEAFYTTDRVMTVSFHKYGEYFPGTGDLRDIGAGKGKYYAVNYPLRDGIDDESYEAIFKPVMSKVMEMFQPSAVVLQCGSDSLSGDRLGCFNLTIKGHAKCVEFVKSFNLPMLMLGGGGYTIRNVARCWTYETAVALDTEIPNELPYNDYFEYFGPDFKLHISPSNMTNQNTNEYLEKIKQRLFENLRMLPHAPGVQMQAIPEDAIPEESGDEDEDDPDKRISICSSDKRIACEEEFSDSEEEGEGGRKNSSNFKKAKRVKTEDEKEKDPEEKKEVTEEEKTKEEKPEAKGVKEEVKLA

| Compound | IC50 [1] | IC50 [2] | IC50 [3] |
| --- | --- | --- | --- |
| O=C(N[C@@H](CCCCCCSSc1ccccn1)C(=O)Nc1nc(-c2ccccc2)cs1)OCc1ccccc1 | 0.0051 µM | 3.2 µM | 0.0039 µM |
| O=C(N[C@@H](CCCCCCSSc1ccccn1)C(=O)OCc1ccc(-c2ccccc2)cc1)OCc1ccccc1 | 0.0641 µM | 15.6 µM | 0.0407 µM |
| CC(/C=C/C(=O)NO)=C\[C@@H](C)C(=O)c1ccc(N(C)C)cc1 [TRICHOSTATIN] |  | 1.7 µM |  |
| O=C(N[C@@H](CCCCCCSSc1ccccn1)C(=O)OCc1ccc2ccccc2c1)OCc1ccccc1 | 0.0652 µM | 14.8 µM | 0.0403 µM |
| O=C(N[C@@H](CCCCCCSSc1ccccn1)C(=O)OCc1cccc([N+](=O)[O-])c1)OCc1ccccc1 | 0.0667 µM | 15.2 µM | 0.0485 µM |
| O=C(N[C@@H](CCCCCCSSc1ccccn1)C(=O)OCC1c2ccccc2-c2ccccc21)OCc1ccccc1 | 0.0076 µM | 3.5 µM | 0.0052 µM |
| O=C(N[C@@H](CCCCCCSSc1ccccn1)C(=O)OCc1c2ccccc2cc2ccccc12)OCc1ccccc1 | 0.0592 µM | 14 µM | 0.0436 µM |
| O=C(N[C@@H](CCCCCCSSc1ccccn1)C(=O)OCc1cccc2ccccc12)OCc1ccccc1 | 0.0647 µM | 15.3 µM | 0.0396 µM |
| O=C(N[C@@H](CCCCCCSSc1ccccn1)C(=O)Nc1ccccc1-c1ccccc1)OCc1ccccc1 | 0.0712 µM | 20.8 µM | 0.0452 µM |

Continued by falling IC50 [2], values first:

| IC50 [1] | IC50 [2] | IC50 [3] | Compound |
| --- | --- | --- | --- |
| 0.0669 µM | 19.6 µM | 0.0441 µM | O=C(N[C@@H](CCCCCCSSc1ccccn1)C(=O)NC1CCCCC1)OCc1ccccc1 |
| 0.0709 µM | 18.1 µM | 0.0466 µM | O=C(N[C@@H](CCCCCCSSc1ccccn1)C(=O)Nc1ccc(-c2ccccc2)cc1)OCc1ccccc1 |
| 0.0682 µM | 17.2 µM | 0.0481 µM | O=C(N[C@@H](CCCCCCSSc1ccccn1)C(=O)NC1c2ccccc2-c2ccccc21)OCc1ccccc1 |
| 0.0644 µM | 16.9 µM | 0.0455 µM | O=C(N[C@@H](CCCCCCSSc1ccccn1)C(=O)OCc1ccc([N+](=O)[O-])cc1)OCc1ccccc1 |
| 0.0652 µM | 15.3 µM | 0.0382 µM | O=C(N[C@@H](CCCCCCSSc1ccccn1)C(=O)Nc1cccc2ccccc12)OCc1ccccc1 |
